The values below come from ChEMBL document CHEMBL3351351, “Synthesis and evaluation of sulfonylethyl-containing phosphotriesters of 3'-azido-3'-deoxythymidine as anticancer prodrugs” (Bioorg Med Chem, 2014).

Data set [1] is described as follows: Cytotoxicity against human KB-3-1 cells after 72 hrs by MTT assay. The data set is classed as functional, cell-based. To be noted: KB 3-1, 72 h.
The nature of data set [2]: Half life in human plasma by TLC. The data set is classed as ADME, cell-free. Put shortly: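 Freshly reconstituted lyophilized human plasma in 0.1 M phosphate buffer pH 7.4 (0.4 mL plasma solution plus 0.1 mL drug solution) incubated at 37 °C. Stopped as for the buffer test, proteins spun out at 3000 × g for 30 min, supernatant run on TLC. Half-life from first-order decay, three independent experiments; the ratio compares it with the buffer half-life.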

Data set [3] relates to 143B. The experiment in a line: Cytotoxicity against human 143B cells after 72 hrs by MTT assay. The data set is classed as functional, cell-based. (In general: Formazan colour is commonly taken as a measure of viable cells.)
The nature of data set [4]: Cytotoxicity against human H460 cells after 72 hrs by MTT assay. The format is functional, cell-based. To be noted: NCI-H460, 72 h.
The nature of data set [5]: Half life in 0.1 M phosphate buffer at pH 7.4 at 37 degC by TLC. The format is physicochemical. Put shortly: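 Compound incubated in 0.1 M phosphate buffer pH 7.4 at 37 °C with shaking for varying times. Stopped with 2.0 M acetate buffer (pH 5) and ethanol, then chilled on ice and analysed by TLC. Percent parent left relative to zero-time control plotted against time; t1/2 = ln2/k from decay rate constant; mean ± SD of three independent experiments.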

Data set [6] deals with SW-620. Put plainly: Cytotoxicity against human SW620 cells after 72 hrs by MTT assay. The format is functional, cell-based. Particulars: SW-620, 72 h.
The subject of data set [7] is MCF7. Put plainly: Cytotoxicity against human MCF7 cells after 72 hrs by MTT assay. Particulars: MCF7, 72 h. The format is functional, cell-based.
Data set [8] concerns 143B. The experiment in a line: Ratio of IC50 for human thymidine kinase-deficient 143B cells to IC50 for human 143B cells. The format is functional. Put shortly:
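143B kept in EMEM with 10% FBS and 1% penicillin/streptomycin; the TK-deficient 143B/TK⁻ line kept in EMEM with 0.015 mg/mL 5-BrdU.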

Data set [9] relates to 143B. The experiment in a line: Cytotoxicity against human thymidine kinase-deficient 143B cells after 72 hrs by MTT assay. The format is functional, cell-based.

For orientation: IC50 means the concentration that gives 50% inhibition. As a reminder, the half-life is the time in which the quantity being followed falls by half. On to `Cc1cn([C@H]2C[C@H](N=[N+]=[N-])[C@@H](COP(=O)(OCCS(=O)(=O)c3ccccc3)OCCS(=O)(=O)c3ccccc3)O2)c(=O)[nH]c1=O`, for which the IC50 in [1] came to 11 µM; in data set [3], 16.3 µM; in data set [4], 7.59 µM; in data set [6], 43 µM; in data set [7] it was 16.3 µM. The half-life in data set [2] is 13.8 min; in data set [5], 42.6 min.
Consider `Cc1ccc(S(=O)(=O)CCOP(=O)(OCCS(=O)(=O)c2ccc(C)cc2)OC[C@H]2O[C@@H](n3cc(C)c(=O)[nH]c3=O)C[C@@H]2N=[N+]=[N-])cc1`, for which the IC50 in data set [1] is 14.4 µM; in data set [3], 19.6 µM; in [4], 11.3 µM; in [6], 46.6 µM; in data set [7], 19.6 µM. For the same compound, the half-life in [2] was 24 min; in data set [5], 65.4 min.
`COc1ccc(S(=O)(=O)CCOP(=O)(OCCS(=O)(=O)c2ccc(OC)cc2)OC[C@H]2O[C@@H](n3cc(C)c(=O)[nH]c3=O)C[C@@H]2N=[N+]=[N-])cc1`: the IC50 was 4.68 µM in [1]; 5.16 µM in data set [9]; 5.45 µM in [3]; 1.71 µM in data set [4]; 7.62 µM in data set [6]; 6.38 µM in [7]. Also, the “Ratio IC50” value in data set [8] is recorded as 0.9. Also, the values for the half-life in [2] and in data set [5] were 33 min and 86.4 min, respectively.
Regarding `Cc1cn([C@H]2C[C@H](N=[N+]=[N-])[C@@H](COP(=O)(OCCS(=O)(=O)c3ccc(Cl)cc3)OCCS(=O)(=O)c3ccc(Cl)cc3)O2)c(=O)[nH]c1=O`, the IC50 in data set [1] worked out at 7.84 µM; in data set [9] it was 8.8 µM; in data set [3] it was 7.83 µM; in data set [4], 4.47 µM; in data set [6], 11.6 µM; in data set [7], 9.46 µM. For the same compound, in [8], the “Ratio IC50” value came to 1.1. Besides, the results for the half-life in [2] and in data set [5] were 7.8 min and 21.6 min, respectively.
For the compound `Cc1cn([C@H]2C[C@H](N=[N+]=[N-])[C@@H](COP(=O)(OCCS(=O)(=O)c3ccc([N+](=O)[O-])cc3)OCCS(=O)(=O)c3ccc([N+](=O)[O-])cc3)O2)c(=O)[nH]c1=O`, the IC50 came to 20.4 µM in data set [1]; 23.1 µM in data set [3]; 15.2 µM in data set [4]; 57 µM in [6]; 22.9 µM in [7]. Further, the half-life in data set [2] was 1.2 min; in data set [5] it was 4.2 min.
For `Cc1cn([C@H]2C[C@H](N=[N+]=[N-])[C@@H](COP(=O)(OCC(C)S(=O)(=O)c3ccccc3)OCC(C)S(=O)(=O)c3ccccc3)O2)c(=O)[nH]c1=O` (some centres undefined), the IC50 was determined as 25.2 µM in [1]; 27.4 µM in data set [3]; 23.7 µM in [4]; 68.2 µM in data set [6]; 27.6 µM in data set [7]. Also, the half-life in data set [2] was 253 min; in [5], 814 min.
Regarding `Cc1cn([C@H]2C[C@H](N=[N+]=[N-])[C@@H](COP(=O)(OC(C)CS(=O)(=O)c3ccccc3)OC(C)CS(=O)(=O)c3ccccc3)O2)c(=O)[nH]c1=O` (some centres undefined), the IC50 amounted to 18.4 µM in data set [1]; 22.5 µM in data set [3]; 14.6 µM in data set [4]; 54.8 µM in data set [6]; 22.4 µM in [7]. Besides, the half-life in data set [2] is 81 min; in data set [5] it was 214 min.
For `CCC(CS(=O)(=O)c1ccccc1)OP(=O)(OC[C@H]1O[C@@H](n2cc(C)c(=O)[nH]c2=O)C[C@@H]1N=[N+]=[N-])OC(CC)CS(=O)(=O)c1ccccc1` (some centres undefined), the concentration for half-maximal inhibition (IC50) in [1] came to 8.28 µM; in data set [9], 13.3 µM; in data set [3] it was 11.5 µM; in data set [4], 5.13 µM; in [6], 27.8 µM; in [7], 12.2 µM. Besides, the “Ratio IC50” value in data set [8] was 1.2. The values for the half-life in data set [2] and in [5] were 106 min and 325 min, respectively.
In the case of `Cc1cn([C@H]2C[C@H](N=[N+]=[N-])[C@@H](COP(=O)(OC(C)C(C)S(=O)(=O)c3ccccc3)OC(C)C(C)S(=O)(=O)c3ccccc3)O2)c(=O)[nH]c1=O` (some centres undefined), the IC50 in data set [1] amounted to 24.2 µM; in [3] it was 26.4 µM; in [4], 22.2 µM; in data set [6], 66.7 µM; in [7], 26.8 µM. Besides, the figures for the half-life in data set [2] and in data set [5] were 4210 min and 16700 min, respectively.
With `Cc1cn([C@H]2C[C@H](N=[N+]=[N-])[C@@H](COP(=O)(OCC(c3ccccc3)S(=O)(=O)c3ccccc3)OCC(c3ccccc3)S(=O)(=O)c3ccccc3)O2)c(=O)[nH]c1=O` (some centres undefined), the IC50 was 9.82 µM in data set [1]; 19.7 µM in data set [9]; 14.2 µM in [3]; 7.13 µM in data set [4]; 42.2 µM in data set [6]; 14.1 µM in data set [7]. Also, the “Ratio IC50” value in [8] amounted to 1.2. The half-life in [2] is 30.6 min; in data set [5] it was 130 min.
As for `Cc1cn([C@H]2C[C@H](N=[N+]=[N-])[C@@H](COP(=O)(OCCS(=O)(=O)c3ccccc3)Oc3ccccc3)O2)c(=O)[nH]c1=O` (some centres undefined), the IC50 in data set [1] is 21.7 µM; in data set [3] it was 25.4 µM; in data set [4] it was 18.2 µM; in data set [6], 62.1 µM; in [7] it was 25.3 µM. The figures for the half-life in data set [2] and in data set [5] were 27 min and 73.2 min, respectively.
With `Cc1ccc(OP(=O)(OCCS(=O)(=O)c2ccccc2)OC[C@H]2O[C@@H](n3cc(C)c(=O)[nH]c3=O)C[C@@H]2N=[N+]=[N-])cc1` (some centres undefined), the IC50 in data set [1] came out at 27.1 µM; in [3], 28.3 µM; in data set [4] it was 24.7 µM; in data set [6], 71.7 µM; in [7], 28.2 µM. The figures for the half-life in [2] and in data set [5] were 36 min and 79.2 min, respectively.
For the compound `COc1ccc(OP(=O)(OCCS(=O)(=O)c2ccccc2)OC[C@H]2O[C@@H](n3cc(C)c(=O)[nH]c3=O)C[C@@H]2N=[N+]=[N-])cc1` (some centres undefined), the concentration for half-maximal inhibition (IC50) in data set [1] turned out to be 15.2 µM; in data set [9], 25.3 µM; in data set [3], 20.2 µM; in data set [4], 12.3 µM; in [6], 47.3 µM; in [7] it was 20.4 µM. Moreover, in [8], the “Ratio IC50” value is reported as 1.3. Further, the figures for the half-life in [2] and in data set [5] were 36 min and 91.8 min, respectively.
Consider `Cc1cn([C@H]2C[C@H](N=[N+]=[N-])[C@@H](COP(=O)(OCCS(=O)(=O)c3ccccc3)Oc3ccc(F)cc3)O2)c(=O)[nH]c1=O` (some centres undefined), for which the 50% inhibitory concentration (IC50) in data set [1] amounted to 23.3 µM; in data set [3] it was 26.6 µM; in data set [4], 20.8 µM; in [6] it was 64.5 µM; in data set [7], 26.2 µM. In addition, the half-life in data set [2] was 22.2 min; in [5] it was 64.8 min.
Consider `Cc1cn([C@H]2C[C@H](N=[N+]=[N-])[C@@H](COP(=O)(OCCS(=O)(=O)c3ccccc3)Oc3ccc(Cl)cc3)O2)c(=O)[nH]c1=O` (some centres undefined), for which the IC50 in data set [1] was 21.4 µM; in data set [3], 24.4 µM; in [4], 17.9 µM; in [6], 61.3 µM; in data set [7] it was 25 µM. Besides, the half-life in [2] was 21 min; in data set [5], 47.4 min.
As to `Cc1ccc(OP(=O)(OCCSc2ccccc2)OC[C@H]2O[C@@H](n3cc(C)c(=O)[nH]c3=O)C[C@@H]2N=[N+]=[N-])cc1` (some centres undefined), the half-life in data set [2] is 1200 min; in [5], 720 min.
Consider `Cc1cn([C@H]2C[C@H](N=[N+]=[N-])[C@@H](CO)O2)c(=O)[nH]c1=O` [ZIDOVUDINE], for which the IC50 in data set [1] came out at 9.17 µM; in data set [9], 148 µM; in data set [3], 12.2 µM; in data set [4], 6.81 µM; in data set [6], 39.1 µM; in data set [7] it was 13.7 µM. Besides, the “Ratio IC50” value in data set [8] came out at 12.1.
